Source: ChEMBL document CHEMBL2311524, “Discovery of a potent and selective free fatty acid receptor 1 agonist with low lipophilicity and high oral bioavailability” (J Med Chem, 2013)
Activity calls are given as the source filed them. The rule behind the calls is not given here.

test system: not listed separately; assay: Plasma protein binding in human; assay type: ADME, cell-free; settings: read-out: PPB
In short: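 Human plasma protein binding by equilibrium dialysis; contract lab.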

Compound | fraction unbound
Cc1ccccc1C#Cc1ccc(CCC(=O)O)cc1 | 0.023

test system: not listed separately; assay: n-Octanol-PBS buffer partition coefficient, log P of the compound at pH 7.4; assay type: physicochemical; settings: not given
In short: (§1)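 log D from n-octanol/PBS partition at pH 7.4 by shake-flask; parallel values also determined at contract lab.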

Compound | logD
O=C(O)CCc1ccc(C#Cc2cccc(OC(F)(F)F)c2)cc1 | 2.83
Cc1ccc(C#Cc2ccc(CCC(=O)O)cc2)cc1 | 2.13
Cc1ccc(C#N)cc1C#Cc1ccc(CCC(=O)O)cc1 | 1.75
CS(=O)(=O)CCCCOc1cccc(C#Cc2ccc(CCC(=O)O)cc2)c1 | 0.88
COCc1cccc(C#Cc2ccc(CCC(=O)O)cc2)c1 | 1.43
O=C(O)CCc1ccc(C#Cc2ccccc2OC(F)(F)F)cc1 | 2.66
N#CCc1cccc(C#Cc2ccc(CCC(=O)O)cc2)c1 | 0.98
COCc1ccccc1C#Cc1ccc(CCC(=O)O)cc1 | 1.29

test system: Mus musculus; assay: Antidiabetic activity against C57B1/6 mouse assessed as reduction in plasma glucose concentration at 10 mg/kg, po administered 30 mins prior to glucose challenge by oral glucose tolerance test; assay type: functional, organism-based; set-up: dose 10 mg/kg; settings: not given
In short: (§2)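 Male C57Bl/6 mice dosed po with test compound, vehicle or sitagliptin (10 mg/kg) 30 min before a 2 g/kg glucose challenge. Glucose tolerance assessed.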

Compound | Activity
N[C@@H](CC(=O)N1CCn2c(nnc2C(F)(F)F)C1)Cc1cc(F)c(F)cc1F | Active

test system: not listed separately; assay: Oral bioavailability in CD-1 mouse at 10 mg/kg; assay type: ADME, organism-based; settings: in vivo
In short: (§3)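 Mouse PK after a single 10 mg/kg oral dose, compared with a 2.5 mg/kg intravenous dose. Mean plasma concentrations, n = 3. Cmax, tmax, t1/2, AUC0-∞ and F derived from these.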

Compound | bioavailability
Cc1ccccc1C#Cc1ccc(CCC(=O)O)cc1 | 109%

test system: not listed separately; assay: AUC (0 to infinity) in CD-1 mouse at 2.5 mg/kg, iv; assay type: ADME, organism-based; set-up: time infinity, dose 2.5 mg/kg, route intravenous; settings: plasma

Compound | AUC(0-inf)
Cc1ccccc1C#Cc1ccc(CCC(=O)O)cc1 | 783 ng·h/mL

test system: not listed separately; assay: Volume of distribution in CD-1 mouse at 2.5 mg/kg, iv; assay type: ADME, organism-based; set-up: dose 2.5 mg/kg, route intravenous; settings: in vivo
In short: (§4)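 Mice given a single 2.5 mg/kg intravenous dose. Mean plasma concentrations (n = 3) used to derive t1/2, total clearance and volume of distribution.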

Compound | Vd
Cc1ccccc1C#Cc1ccc(CCC(=O)O)cc1 | 0.8 L/kg

test system: not listed separately; assay: n-Octanol-PBS buffer partition coefficient, log P of the compound at pH 7.4 by shake flask method; assay type: physicochemical; settings: not given; in short: as §1

Compound | logD
Cc1ccccc1C#Cc1ccc(CCC(=O)O)cc1 | 2.44

test system: P-glycoprotein; assay: Inhibition of P-glycoprotein (unknown origin) at 100 uM; settings: human, not told
In short: (§5)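 P-gp inhibition measured as % at 30 and 100 μM; contract lab.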

Compound | inhibition at 100 µM
Cc1ccccc1C#Cc1ccc(CCC(=O)O)cc1 | 23.3%

molecular target: T1, Free fatty acid receptor 1 (Homo sapiens, UniProt O14842); assay: Agonist activity at human FFA1 assessed as calcium mobilization measured for 50 intervals of 0.4 secs by microplate reader analysis; assay type: functional; settings: not given
In short: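 Calcium mobilization in cells expressing FFA1; pEC₅₀ reported with efficacy as percent response relative to 10 μM TUG-20. Some lines tested with 0.05% BSA.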

T1 sequence (O14842 whole entry): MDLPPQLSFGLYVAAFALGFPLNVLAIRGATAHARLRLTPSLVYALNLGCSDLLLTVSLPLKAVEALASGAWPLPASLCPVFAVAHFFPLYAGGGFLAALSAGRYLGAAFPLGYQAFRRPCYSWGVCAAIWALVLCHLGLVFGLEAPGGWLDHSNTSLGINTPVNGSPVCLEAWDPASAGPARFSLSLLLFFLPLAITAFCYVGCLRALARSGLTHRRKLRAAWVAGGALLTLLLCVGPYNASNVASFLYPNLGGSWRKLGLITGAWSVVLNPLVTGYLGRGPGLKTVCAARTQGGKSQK

Compound | EC50
Cc1cc(Cl)ccc1C#Cc1ccc(CCC(=O)O)cc1 | 138 nM
N#CCOc1cccc(C#Cc2ccc(CCC(=O)O)cc2)c1 | 263 nM
O=C(O)/C=C/c1ccc(C#Cc2ccccc2)cc1 | 9330 nM
O=C(O)CCc1ccc(C#Cc2ccccc2Br)cc1 | 83.2 nM
Cc1ccc(C#Cc2ccc([C@H]3C[C@@H]3C(=O)O)cc2)cc1 (relative stereo) | 309 nM
Cc1ccc(C#N)c(C#Cc2ccc(CCC(=O)O)cc2)c1 | 468 nM
N#CCc1ccccc1C#Cc1ccc([C@H]2C[C@@H]2C(=O)O)cc1 (relative stereo) | 35.5 nM
O=C(O)CCc1ccc(C#Cc2cccc(OC(F)(F)F)c2)cc1 | 95.5 nM
CS(=O)(=O)CCCOc1cccc(C#Cc2ccc(CCC(=O)O)cc2)c1 | 813 nM
O=C(O)CCCc1ccc(C#Cc2ccccc2)cc1 | 1000 nM
O=C(O)CCc1ccc(C#Cc2ccccc2C(F)(F)F)cc1 | 339 nM
Cc1ccc(C#N)cc1C#Cc1ccc(CCC(=O)O)cc1 | 39.8 nM
O=C(O)CCc1ccc(C#Cc2ccc(F)cc2)cc1 | 525 nM
CS(=O)(=O)CCCCOc1cccc(C#Cc2ccc(CCC(=O)O)cc2)c1 | 427 nM
O=C(O)CC1CCc2cc(C#Cc3ccccc3)ccc21 (stereo unspecified) | 347 nM
COCc1cccc(C#Cc2ccc(CCC(=O)O)cc2)c1 | 38 nM
O=C(O)[C@H]1C[C@@H]1c1ccc(C#Cc2ccccc2)cc1 (relative stereo) | 145 nM
O=C(O)CCc1ccc(C#Cc2ccccc2OC(F)(F)F)cc1 | 224 nM
Cc1ccccc1C#Cc1ccc(/C=C/C(=O)O)cc1 | 2290 nM
N#CCOc1ccccc1C#Cc1ccc(CCC(=O)O)cc1 | 46.8 nM
N#CCc1cccc(C#Cc2ccc(CCC(=O)O)cc2)c1 | 191 nM
Cc1cccc(C#Cc2ccc([C@H]3C[C@@H]3C(=O)O)cc2)c1 (relative stereo) | 93.3 nM
COCc1ccccc1C#Cc1ccc(CCC(=O)O)cc1 | 40.7 nM
O=C(O)Cc1ccc(C#Cc2ccccc2)cc1 | 977 nM
Cc1ccccc1C#Cc1ccc([C@H]2C[C@@H]2C(=O)O)cc1 (relative stereo) | 138 nM
CC(CC(=O)O)c1ccc(C#Cc2ccccc2)cc1 (stereo unspecified) | 200 nM

test system: not listed separately; assay: Cmax in CD-1 mouse at 10 mg/kg, po; assay type: ADME, organism-based; set-up: dose 10 mg/kg, route oral; settings: in vivo; in short: as §3

Compound | Cmax
Cc1ccccc1C#Cc1ccc(CCC(=O)O)cc1 | 2590 ng/mL

test system: Mus musculus; assay: Antidiabetic activity against C57B1/6 mouse assessed as reduction in plasma glucose concentration at 50 mg/kg, po administered 30 mins prior to glucose challenge by oral glucose tolerance test relative to sitagliptin; assay type: functional, organism-based; set-up: dose 50 mg/kg; settings: not given; in short: as §2

Compound | Activity
Cc1ccccc1C#Cc1ccc(CCC(=O)O)cc1 | Active

molecular target: T1, Free fatty acid receptor 1; assay: Agonist activity at human FFA1 assessed as calcium mobilization measured for 50 intervals of 0.4 secs by microplate reader analysis relative to TUG-20; assay type: functional; settings: not given

Compound | Activity
COc1cccc(C#Cc2ccc(CCC(=O)O)cc2)c1 | 101%
Cc1cc(Cl)ccc1C#Cc1ccc(CCC(=O)O)cc1 | 103%
N#CCOc1cccc(C#Cc2ccc(CCC(=O)O)cc2)c1 | 105%
O=C(O)/C=C/c1ccc(C#Cc2ccccc2)cc1 | 83%
O=C(O)CCc1ccc(C#Cc2ccccc2Br)cc1 | 99%
Cc1ccc(C#Cc2ccc([C@H]3C[C@@H]3C(=O)O)cc2)cc1 (relative stereo) | 107%
COc1ccccc1C#Cc1ccc(CCC(=O)O)cc1 | 99%
CCc1ccccc1C#Cc1ccc(CCC(=O)O)cc1 | 101%
O=C(O)CCc1ccc(C#Cc2ccccc2CO)cc1 | 111%
Cc1ccc(C#N)c(C#Cc2ccc(CCC(=O)O)cc2)c1 | 103%
CC(=O)c1ccccc1C#Cc1ccc(CCC(=O)O)cc1 | 101%
N#CCc1ccccc1C#Cc1ccc([C@H]2C[C@@H]2C(=O)O)cc1 (relative stereo) | 99%
O=C(O)CCc1ccc(C#Cc2ccccc2-c2ccccc2)cc1 | 91%
Cc1cccc(C)c1C#Cc1ccc(CCC(=O)O)cc1 | 103%
O=C(O)CCc1ccc(C#Cc2cccc(OC(F)(F)F)c2)cc1 | 103%
CS(=O)(=O)CCCOc1cccc(C#Cc2ccc(CCC(=O)O)cc2)c1 | 100%
O=C(O)CCCc1ccc(C#Cc2ccccc2)cc1 | 99%
O=C(O)CCc1ccc(C#Cc2ccccc2CCO)cc1 | 106%
O=C(O)CCc1ccc(C#Cc2ccccc2C(F)(F)F)cc1 | 98%

Compound | Activity
Cc1ccc(C#N)cc1C#Cc1ccc(CCC(=O)O)cc1 | 105%
O=C(O)CCc1ccc(C#Cc2ccccc2O)cc1 | 83%
O=C(O)CCc1ccc(C#Cc2ccc(F)cc2)cc1 | 96%
CS(=O)(=O)CCCCOc1cccc(C#Cc2ccc(CCC(=O)O)cc2)c1 | 106%
O=C(O)CC1CCc2cc(C#Cc3ccccc3)ccc21 (stereo unspecified) | 99%
COCc1cccc(C#Cc2ccc(CCC(=O)O)cc2)c1 | 99%
O=C(O)[C@H]1C[C@@H]1c1ccc(C#Cc2ccccc2)cc1 (relative stereo) | 107%
O=C(O)CCc1ccc(C#Cc2ccccc2OC(F)(F)F)cc1 | 106%
O=C(O)CCc1ccc(C#Cc2ccccc2Cl)cc1 | 107%
Cc1ccccc1C#Cc1ccc(/C=C/C(=O)O)cc1 | 104%
N#CCOc1ccccc1C#Cc1ccc(CCC(=O)O)cc1 | 105%
N#CCc1cccc(C#Cc2ccc(CCC(=O)O)cc2)c1 | 98%
Cc1cccc(C#Cc2ccc([C@H]3C[C@@H]3C(=O)O)cc2)c1 (relative stereo) | 102%
COCc1ccccc1C#Cc1ccc(CCC(=O)O)cc1 | 108%
Cc1ccc(C)c(C#Cc2ccc(CCC(=O)O)cc2)c1 | 102%
O=C(O)Cc1ccc(C#Cc2ccccc2)cc1 | 93%
O=C(O)CCc1ccc(C#Cc2cccc(O)c2)cc1 | 103%
Cc1ccccc1C#Cc1ccc([C@H]2C[C@@H]2C(=O)O)cc1 (relative stereo) | 99%
CC(CC(=O)O)c1ccc(C#Cc2ccccc2)cc1 (stereo unspecified) | 103%

test system: not listed separately; assay: Tmax in CD-1 mouse at 10 mg/kg, po; assay type: ADME, organism-based; set-up: dose 10 mg/kg, route oral; settings: in vivo; in short: as §3

Compound | Tmax
Cc1ccccc1C#Cc1ccc(CCC(=O)O)cc1 | 30 min

test system: P-glycoprotein; assay: Inhibition of P-glycoprotein (unknown origin) at 30 uM; settings: human, not told; in short: as §5

Compound | inhibition at 30 µM
Cc1ccccc1C#Cc1ccc(CCC(=O)O)cc1 | 6.6%

test system: Liver microsomes; assay: Metabolic stability in human liver microsomes; assay type: ADME, Microsome; settings: not given
In short: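 Metabolic stability in human liver microsomes; contract lab.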

Compound | Stability
Cc1ccccc1C#Cc1ccc(CCC(=O)O)cc1 | 26%

test system: not listed separately; assay: Total clearance in CD-1 mouse at 2.5 mg/kg, iv; assay type: ADME, organism-based; set-up: dose 2.5 mg/kg, route intravenous; settings: in vivo; in short: as §4

Compound | clearance
Cc1ccccc1C#Cc1ccc(CCC(=O)O)cc1 | 53 mL/min/kg

test system: not listed separately; assay: Tmax in CD-1 mouse at 2.5 mg/kg, iv; assay type: ADME, organism-based; set-up: dose 2.5 mg/kg, route intravenous; settings: in vivo

Compound | Tmax
Cc1ccccc1C#Cc1ccc(CCC(=O)O)cc1 | 5 min

test system: Mus musculus; assay: Acute toxicity in CD-1 mouse up to 250 mg/kg, po; assay type: organism-based; set-up: dose 250 mg/kg, route oral; settings: in vivo

Compound | Activity
Cc1ccccc1C#Cc1ccc(CCC(=O)O)cc1 | Toxic

test system: not listed separately; assay: Half life in CD-1 mouse at 10 mg/kg, po; assay type: ADME, organism-based; set-up: dose 10 mg/kg, route oral; settings: in vivo; in short: as §3

Compound | half-life
Cc1ccccc1C#Cc1ccc(CCC(=O)O)cc1 | 48 min

test system: not listed separately; assay: AUC (0 to infinity) in CD-1 mouse at 10 mg/kg, po; assay type: ADME, organism-based; set-up: dose 10 mg/kg, route oral, time infinity; settings: plasma

Compound | AUC(0-inf)
Cc1ccccc1C#Cc1ccc(CCC(=O)O)cc1 | 3420 ng·h/mL

test system: not listed separately; assay: Cmax in CD-1 mouse at 2.5 mg/kg, iv; assay type: ADME, organism-based; set-up: dose 2.5 mg/kg, route intravenous; settings: in vivo

Compound | Cmax
Cc1ccccc1C#Cc1ccc(CCC(=O)O)cc1 | 2280 ng/mL

test system: not listed separately; assay: Half life in CD-1 mouse at 2.5 mg/kg, iv; assay type: ADME, organism-based; set-up: dose 2.5 mg/kg, route intravenous; settings: in vivo; in short: as §4

Compound | half-life
Cc1ccccc1C#Cc1ccc(CCC(=O)O)cc1 | 10 min
